# Measurements from ChEMBL document CHEMBL1926570, “Ultrasound mediated catalyst free synthesis of 6H-1-benzopyrano[4,3-b]quinolin-6-ones leading to novel quinoline derivatives: their evaluation as potential anti-cancer agents” (Bioorg Med Chem, 2012).
# Legend:
# K562 = test: Cytotoxicity against human K562 cells after 24 hrs by MTT assay; format: functional, cell-based; settings: K562, 24 h
# Method in brief: (§1)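 Cells obtained from National Center for Cell Sciences, Pune, and grown in RPMI-1640 with 10% heat-inactivated FBS, penicillin/streptomycin and 2 mM glutamine at 37 °C, 5% CO₂. Seeded at 5 × 10³ cells/well and treated with or without compound at 1 and 10 for 24 h. MTT (5 mg/ml in PBS) was added for 2 h at 37 °C, then DMSO, and absorbance read at 570 nm. Triplicate wells per point; IC50 is 50% growth inhibition relative to untreated cells.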
# COLO 205 = test: Cytotoxicity against human COLO205 cells after 24 hrs by MTT assay; format: functional, cell-based; settings: COLO 205, 24 h; method in brief: as §1
# IMR-32 = test: Cytotoxicity against human IMR32 cells after 24 hrs by MTT assay; format: functional, cell-based; settings: IMR-32, 24 h; method in brief: as §1
# MDA-MB-231 = test: Cytotoxicity against human MDA-MB-231 cells after 24 hrs by MTT assay; format: functional, cell-based; settings: MDA-MB-231, 24 h; method in brief: as §1
# [1] = biological target: T1, NAD-dependent protein deacetylase sirtuin-1 (Homo sapiens) (UniProt Q96EB6); test: Inhibition of human N-terminally hexa-his-tagged SIRT1 expressed in Escherichia coli BL21 (DE3) at 10 uM after 15 mins by […]
# T1 sequence (whole entry): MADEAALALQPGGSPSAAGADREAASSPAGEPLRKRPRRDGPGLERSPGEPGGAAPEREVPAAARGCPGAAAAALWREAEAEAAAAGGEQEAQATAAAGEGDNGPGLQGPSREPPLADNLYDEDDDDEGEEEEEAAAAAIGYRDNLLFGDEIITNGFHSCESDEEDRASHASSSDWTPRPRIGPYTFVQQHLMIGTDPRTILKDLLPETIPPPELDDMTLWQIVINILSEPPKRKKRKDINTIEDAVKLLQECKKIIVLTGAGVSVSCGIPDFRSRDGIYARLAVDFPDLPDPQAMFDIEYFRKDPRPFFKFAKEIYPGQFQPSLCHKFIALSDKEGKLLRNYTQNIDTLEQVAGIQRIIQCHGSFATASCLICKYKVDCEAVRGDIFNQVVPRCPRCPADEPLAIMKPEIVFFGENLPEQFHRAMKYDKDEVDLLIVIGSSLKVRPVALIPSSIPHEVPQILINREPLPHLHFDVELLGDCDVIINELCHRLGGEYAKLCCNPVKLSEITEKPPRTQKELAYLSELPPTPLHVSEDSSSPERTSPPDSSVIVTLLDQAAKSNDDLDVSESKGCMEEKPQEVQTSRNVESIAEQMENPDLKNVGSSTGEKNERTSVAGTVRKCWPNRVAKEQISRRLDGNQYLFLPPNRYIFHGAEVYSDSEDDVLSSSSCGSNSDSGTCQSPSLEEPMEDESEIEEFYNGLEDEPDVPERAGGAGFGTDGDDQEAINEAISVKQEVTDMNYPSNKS
# Method in brief: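 Commercial SIRT1 fluorescence kit using bacterially purified human Sirt1, fluorophore-labelled substrate peptide (25) and NAD⁺ (25), with or without compound at 10, for 15 min at 37 °C. Stop solution was then added for 45 min at room temperature. Fluorescence read at Ex 360/Em 450 nm. The no-enzyme blank and the compound autofluorescence (no-enzyme) control were subtracted.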
Compound,IC50 (K562) [µM],IC50 (COLO 205) [µM],IC50 (IMR-32) [µM],IC50 (MDA-MB-231) [µM],inhibition [1] [%]
OCc1cc2cc(Cl)ccc2nc1-c1ccccc1O,11,24,65,> 100,–
O=c1oc2ccccc2c2nc3c(F)c(F)ccc3cc12,28,29,36,23,48
COc1ccc2nc3c(cc2c1)c(=O)oc1ccccc13,39,41,36,9,–
COc1cccc2cc3c(=O)oc4ccccc4c3nc12,35,24,46,16,–
O=c1oc2ccccc2c2nc3cc(F)c(F)cc3cc12,41,11,25,8,–
NS(=O)(=O)c1cc(C(=O)O)cc([N+](=O)[O-])c1NCc1cc2ccccc2nc1-c1ccccc1O,10,19,18,8,61
Cc1ccc2nc3c(cc2c1)c(=O)oc1ccccc13,23,29,33,12,–
[N-]=[N+]=NCc1cc2ccccc2nc1-c1ccccc1O,11,19,24,12,53
COc1ccc2c(c1)[nH]c1c(C)nccc12 [HARMINE],45,46,68,54,–
O=c1oc2ccccc2c2nc3ccc(Cl)cc3cc12,32,16,46,14,–
O=c1oc2ccccc2c2nc3ccccc3cc12,43,18,28,12,–
O=c1oc2ccccc2c2nc3cc(F)ccc3cc12,35,21,41,29,–
OCc1cc2cc(F)c(F)cc2nc1-c1ccccc1O,12,> 100,63,> 100,48
CS(=O)(=O)N(Cc1cn(Cc2cc3ccccc3nc2-c2ccccc2O)nn1)c1ccccc1I,13,12,38,8,62
O=c1oc2ccccc2c2nc3cc(Br)ccc3cc12,23,38,23,19,–
NCc1cc2ccccc2nc1-c1ccccc1O,23,32,46,19,59
Cc1ccc2nc(-c3ccccc3O)c(CO)cc2c1,12,> 100,> 100,> 100,–
O=c1oc2ccccc2c2nc3ccc(F)cc3cc12,37,17,43,11,–
OCc1cc2ccccc2nc1-c1ccccc1O,74,40,> 100,> 100,–
